Measured values published in article PMC4102938 (British Journal of Cancer, 2014).
Blank lines part the entries; values can stand above or below the molecule they belong to.

Tests used:
[1] = test system: CRM1; details: 24 h of incubation; ref Sun et al (2013); cited from earlier work
[2] = test system: six NSCLC cell lines; assay: Apoptosis, annexin V/propidium iodide flow cytometry, six lines; format: cell-based, human; details: range over six NSCLC cell lines, 24 h
Outline: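 Cells seeded at 50% confluency, incubated overnight, then given fresh medium with diluent control or test compound (1, 10, 100, 1000 nM) for 24 h. Cells were PBS-washed, trypsinized, resuspended in annexin-binding buffer at 1 × 10^6 cells per ml, and stained with annexin V plus propidium iodide. Analysed by flow cytometry; read-out is the percent annexin V/PI co-positive cells.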

[3] = test system: H1975 NSCLC xenografts; assay: Immunohistochemistry of xenograft tumours; format: in vivo, NOD/SCID mice; details: end of treatment, 10 mg kg^−1 thrice weekly × 4 weeks
Outline: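 At the end of the 28-day oral dosing, H1975 xenograft tumours were formalin-fixed, paraffin-embedded and cut at 5.0 μm. Peroxidase was quenched with 3% H2O2, sections blocked 1 h at room temperature in PBS with 3% normal serum, then probed overnight at 4 °C for Ki-67 or TUNEL. Detection used biotinylated secondary (1:200) plus avidin–biotin peroxidase. Three random ×200 fields were scored, counting 100 cells in triplicate; positives are given as % of total cells.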

[4] = test system: H1975 cells stably carrying shp73; assay: MTT growth assay, p73-knockdown cells; format: cell-based; details: Homo sapiens, NCI-H1975, 72 h
Outline: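 H1975 cells stably carrying a p73-targeting or scrambled shRNA were used, made by pLKO.1 lentiviral infection with polybrene for 16 h and puromycin selection for 3 days beginning 2 days after infection. Cells were cultured 3 days with test compound at 0, 1, 3, 10, 30, 100, 320 or 1000 nM. Growth was measured by MTT and IC50 derived. Data are three experiments in triplicate, mean±s.d.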

[5] = Body weight of treated mice; format: in vivo; details: NOD/SCID mice, oral 10 mg kg^−1 thrice weekly for 4 weeks
[6] = test system: H1975 cells stably carrying scramble vector; assay: MTT growth assay, scrambled shRNA control cells; format: cell-based, human
Outline: (§1)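 H1975 cells stably carrying a CRM1-targeting or scrambled shRNA were used, made by pLKO.1 lentiviral infection with polybrene for 16 h and puromycin selection for 3 days starting 2 days post-infection. Cells were cultured 72 h across a cisplatin series up to 10 μg ml−1. Growth was measured by MTT and IC50 derived. Data are three experiments in triplicate, mean±s.d.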

[7] = test system: CRM1; assay: Immunoblot of CRM1 protein in treated cells; format: cell-based, human; details: H1975 cell lysate, KPT-330 10–1000 nM, 24 h
Outline: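 H1975 cells were treated 24 h with test compound at 0, 10, 100 or 1000 nM. Whole-cell lysates were prepared with a mammalian lysis reagent, protein was measured by BCA, and samples were run on SDS-PAGE and blotted to PVDF. Membranes were blocked 1 h in TBS/5% milk/0.5% Tween 20, incubated with primary antibody overnight at 4 °C, then HRP secondary for 1 h at room temperature. Detection was by chemiluminescence, with β-actin as reference and densitometry of bands.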

[8] = test system: six NSCLC cell lines (A549, H460, H1975, PC14, H1299, and H23); assay: Cell cycle analysis by propidium iodide flow cytometry, six lines; format: cell-based, human; details: range over six NSCLC cell lines, 1 μM, 24 h
Outline: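 A549, H460, H1975, PC14, H1299 and H23 were seeded at 50% confluency, left overnight, then exposed for 24 h to test compound (1 μM) or diluent control. DNA content was stained with propidium iodide, and cell-cycle phase distribution was determined by flow cytometry.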

[9] = test system: PC14 cells, scramble vector control; assay: MTT growth assay, transient scramble control; format: cell-based; details: Homo sapiens, PC-14
[10] = test system: PC14 cells, shp73; assay: MTT growth assay, transient p73 silencing; format: cell-based; details: Homo sapiens, PC-14
[11] = Peripheral blood analysis after 28-day treatment; format: in vivo, NOD/SCID mice
Outline: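 H1975-xenografted male NOD/SCID mice (five per group) were given vehicle (0.6% w/v aqueous Pluronic F-68) or test compound orally, 10 mg kg−1 three times weekly for 4 weeks. After the 28-day treatment, peripheral blood was analysed for white cells, neutrophils, platelets and haematocrit, and serum for albumin, alkaline phosphatase, ALT and creatinine.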

[12] = test system: 11 NSCLC cell lines; assay: MTT proliferation assay, 72 h, whole panel; format: cell-based; details: Homo sapiens, read-out: calculated IC50 values, range
Outline: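 Eleven NSCLC lines (STR-verified) were grown in RPMI 1640 with 10% FBS and penicillin/streptomycin at 37 °C, 5% CO2. Cells were plated at 3 × 10^3 per well and exposed for 72 h to test compound at 0, 0.1, 1, 10, 100 or 1000 nM. Viability was read by MTT absorbance at 570 nm, and IC50 was taken from fitted dose-response curves.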

[13] = test system: H1975 NSCLC xenografts; assay: H1975 NSCLC xenograft tumour growth; format: in vivo; details: NOD/SCID mice, oral 10 mg kg^−1 thrice weekly for 4 weeks
Outline: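 Seven-week-old male NOD/SCID mice were injected subcutaneously in both flanks with H1975 cells (1.0 × 10^7) in matrigel. Mice were randomised into two groups of five and dosed orally three times weekly for 4 weeks with vehicle (0.6% w/v aqueous Pluronic F-68) or test compound (10 mg kg−1), with Nutri-Cal given during therapy. Calipers were used three times weekly; volume = width² × length/2. Tumour weights were taken after 28 days.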

[14] = test system: CRM1; assay: Quantitative RT-PCR of CRM1 mRNA in treated cells; format: cell-based, human; details: H1975, KPT-330 10–1000 nM, 24 h
Outline: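 H1975 cells were exposed for 24 h to test compound at 0, 10, 100 or 1000 nM. CRM1 mRNA was quantified by quantitative RT–PCR; experiments were done in triplicate and reported as mean±s.d.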

[15] = test system: H1975 cells stably containing shCRM1; assay: MTT growth assay, CRM1-knockdown cells; format: cell-based, human; details: H1975 shCRM1, cisplatin 72 h
Outline: as §1

Compound: CCC(=C/[C@H](C)C/C=C/C(C)=C/[C@@H](C)C(=O)[C@@H](C)[C@H](O)[C@@H](C)C/C(C)=C/C(=O)O)/C=C/[C@@H]1OC(=O)C=C[C@@H]1C [LMB, Leptomycin B]
- reversibility of binding to CRM1 [1]: not reversible

- IC50 [4]: > 1000 nM
- IC50 ([6]; Homo sapiens, NCI-H1975, 72 h): 98 nM
- Neut ([11]; NOD/SCID mice, 10 mg kg^−1 thrice weekly × 4 weeks, mean±s.d., range 0.15–7.9): 1.26±0.5 × 1000 per μl
- CREAT ([11]; NOD/SCID mice, 10 mg kg^−1 thrice weekly × 4 weeks, mean±s.d., range 0.2–0.9): 0.062 ± 0.01 mg/dL
- WBC ([11]; NOD/SCID mice, 10 mg kg^−1 thrice weekly × 4 weeks, mean±s.d., range 2.9–20.9): 4.0±0.3 × 1000 per μl
- Alb ([11]; NOD/SCID mice, 10 mg kg^−1 thrice weekly × 4 weeks, mean±s.d., range 25–30): 36.5 ± 0.6 g/L
- HCT ([11]; NOD/SCID mice, 10 mg kg^−1 thrice weekly × 4 weeks, mean±s.d., range 34–53): 46.2±7.5%
- ALP ([11]; NOD/SCID mice, 10 mg kg^−1 thrice weekly × 4 weeks, mean±s.d., range 35–96): 96±18 U l^−1
- PLT ([11]; NOD/SCID mice, 10 mg kg^−1 thrice weekly × 4 weeks, mean±s.d., range 685–1436): 786±180 × 1000 per μl
Compound: O=C(/C=C\n1cnc(-c2cc(C(F)(F)F)cc(C(F)(F)F)c2)n1)NNc1cnccn1 [KPT-330]
- range of apoptosis induced (annexin V/propidium iodide co-positive cells) [2]: 22–54%
- Ki-67-positive cells in tumour tissue [3]: decreased
- percent of TUNEL-positive cells in tumour tissue [3]: increased
- effect on body weight compared with the vehicle group [5]: did not have a significant effect
- mean relative body weight compared with mean starting weight [5]: 105%
- protein levels of CRM1 (western blot) [7]: dose-dependent decrease
- G1 cell cycle, range [8]: 56–82%
- G2/M phase, range [8]: 2–20%
- S phase, range [8]: 8–20%
- IC50 [9]: 197 nM
- IC50 [10]: 318 nM
- ALT ([11]; NOD/SCID mice, 10 mg kg^−1 thrice weekly × 4 weeks, mean±s.d., range 17–77): 46.2±10.2 U l^−1
- total white blood cells, neutrophils, platelet counts, haematocrit, serum albumin, alkaline phosphatase, ALT and creatinine compared with vehicle group ([11]; peripheral blood after the 28-day treatment): no significant alterations
- IC50 [12]: 25 to 995 nM
- tumour growth compared with vehicle-treated controls [13]: mark inhibition
- CRM1 mRNA levels [14]: no significant change

Compound: N.N.[Cl][Pt][Cl] [cisplatin, reference compound]
- IC50 [15]: 1.62 µg/mL
- IC50 ([6]; H1975 scramble, cisplatin 72 h, MTT): 8.1 µg/mL
